Key:
Rattus norvegicus [1] = assay: Effect of pretreatment with (+)-McN5652 with a dose of 2 mg/kg (i.v.) on specific binding of [18F]ACF in rat brain cortex; type: ADME, organism-based; set-up: dose 2 mg/kg, route intravenous; conditions: in vivo, iv
In short: (§1)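 Rats pretreated iv with drug (2 mg/kg) or saline 5 min before iv [18F]ACF (50 μCi). Sacrificed 1 h after tracer. Brain regions were dissected, weighed and counted, and % dose/g was calculated against a diluted initial dose. Drug-treated rats were compared with saline controls by ANOVA/Dunnett's test (p<0.05). Three rats per point, average ± SD.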

Rattus norvegicus [2] = assay: Effect of pretreatment with methylphenidate with a dose of 2 mg/kg (i.v.) on specific binding of [18F]ACF in rat brain blood; type: ADME, organism-based; set-up: dose 2 mg/kg, route intravenous; conditions: in vivo, iv; in short: as §1
Rattus norvegicus [3] = assay: Effect of pretreatment with methylphenidate with a dose of 2 mg/kg (i.v.) on specific binding of [18F]-ACF in rat brain striatum; type: ADME, organism-based; set-up: dose 2 mg/kg, route intravenous; conditions: in vivo, iv; in short: as §1
Rattus norvegicus [4] = species on record: Rattus norvegicus; assay: Organ distribution of [18F]ACF radiolabeled compound in rat heart after 2 min; type: ADME, organism-based; conditions: in vivo
In short: (§2)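 Rats, three per time point, under ether anesthesia; 30 μCi tracer in 0.2 mL saline injected into femoral vein. Sacrificed by cardiac excision under ether at 2, 30, 60, 120 or 240 min. Organs removed, weighed and counted; % dose/organ calculated against counts of 1% of initial dose counted at the same time. Average of three rats ± SD.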

Rattus norvegicus [5] = species on record: Rattus norvegicus; assay: Organ distribution of [18F]ACF radiolabeled compound in rat heart after 60 min; type: ADME, organism-based; conditions: in vivo, 1 h; in short: as §2
Rattus norvegicus [6] = assay: Effect of pretreatment with (+)-McN5652 with a dose of 2 mg/kg (i.v.) on specific binding of [18F]ACF in rat brain blood; type: ADME, organism-based; set-up: dose 2 mg/kg, route intravenous; conditions: in vivo, iv; in short: as §1
Rattus norvegicus [7] = species on record: Rattus norvegicus; assay: Organ distribution of [18F]-ACF radiolabeled compound in rat kidney after 240 min; type: ADME, organism-based; conditions: in vivo, 4 h
In short: (§3)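 Under ether anesthesia, 30 μCi no-carrier-added tracer in 0.2 mL saline injected into the femoral vein. Rats killed by cardiac excision at the stated time. Organs were removed, weighed and counted; % dose/organ was calculated against counts of a 1% initial-dose standard. Three rats per time, average ± SD.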

Rattus norvegicus [8] = species on record: Rattus norvegicus; assay: Regional brain distribution of [18F]-ACF radiolabeled compound in rat remainder (rest of brain) after 60 min; type: ADME, organism-based; conditions: in vivo, 1 h
In short: (§4)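 Rats (three per group) under ether anesthesia got 30 μCi tracer in 0.2 mL saline into the femoral vein and were killed by cardiac excision at the stated time. Cortex, striatum, hippocampus, cerebellum, hypothalamus and the rest of brain were dissected, weighed and gamma counted. %dose/g was taken against counts of a diluted initial dose. Regional ratios are each region's %dose/g over cerebellum's. Mean ± SD.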

Rattus norvegicus [9] = species on record: Rattus norvegicus; assay: Regional brain distribution of [18F]-ACF radiolabeled compound in rat striatum after 240 min; type: ADME, organism-based; conditions: in vivo, 4 h; in short: as §4
Rattus norvegicus [10] = species on record: Rattus norvegicus; assay: Regional brain distribution of [18F]-ACF radiolabeled compound in rat hypothalamus after 240 min; type: ADME, organism-based; conditions: in vivo, 4 h; in short: as §4
Rattus norvegicus [11] = species on record: Rattus norvegicus; assay: Regional brain distribution of [18F]-ACF radiolabeled compound in rat remainder (rest of brain) after 240 min; type: ADME, organism-based; conditions: in vivo, 4 h; in short: as §4
Rattus norvegicus [12] = species on record: Rattus norvegicus; assay: Organ distribution of [18F]-ACF radiolabeled compound in rat muscle after 2 min; type: ADME, organism-based, Muscle tissue; conditions: in vivo; in short: as §3
Rattus norvegicus [13] = species on record: Rattus norvegicus; assay: Organ distribution of [18F]-ACF radiolabeled compound in rat muscle after 60 min; type: ADME, organism-based, Muscle tissue; conditions: in vivo, 1 h; in short: as §3
Rattus norvegicus [14] = species on record: Rattus norvegicus; assay: Organ distribution of [18F]ACF radiolabeled compound in rat skin after 2 min; type: ADME, organism-based; conditions: in vivo; in short: as §2
Rattus norvegicus [15] = species on record: Rattus norvegicus; assay: Organ distribution of [18F]-ACF radiolabeled compound in rat spleen after 120 min; type: ADME, organism-based; conditions: in vivo, 2 h; in short: as §3
Rattus norvegicus [16] = species on record: Rattus norvegicus; assay: Organ distribution of [18F]ACF radiolabeled compound in rat spleen after 2 min; type: ADME, organism-based; conditions: in vivo; in short: as §2
Rattus norvegicus [17] = species on record: Rattus norvegicus; assay: Organ distribution of [18F]-ACF radiolabeled compound in rat spleen after 60 min; type: ADME, organism-based; conditions: in vivo, 1 h; in short: as §2
Rattus norvegicus [18] = species on record: Rattus norvegicus; assay: Regional brain distribution of [18F]-ACF radiolabeled compound in rat cerebellum after 240 min; type: ADME, organism-based; conditions: in vivo, 4 h; in short: as §4
Rattus norvegicus [19] = species on record: Rattus norvegicus; assay: Regional brain distribution of [18F]ACF radiolabeled compound in rat cerebellum after 30 min; type: ADME, organism-based; conditions: in vivo, 0.5 h; in short: as §4
Rattus norvegicus [20] = species on record: Rattus norvegicus; assay: Regional brain distribution of [18F]ACF radiolabeled compound in rat cortex after 60 min; type: ADME, organism-based; conditions: in vivo, 1 h; in short: as §4
Rattus norvegicus [21] = species on record: Rattus norvegicus; assay: Organ distribution of [18F]-ACF radiolabeled compound in rat heart after 240 min; type: ADME, organism-based; conditions: in vivo, 4 h; in short: as §3
Rattus norvegicus [22] = species on record: Rattus norvegicus; assay: Organ distribution of [18F]ACF radiolabeled compound in rat blood after 2 min; type: ADME, organism-based; conditions: in vivo; in short: as §2
Rattus norvegicus [23] = species on record: Rattus norvegicus; assay: Organ distribution of [18F]ACF radiolabeled compound in rat bone after 120 min; type: ADME, organism-based, Bone element; conditions: in vivo, 2 h; in short: as §2
Rattus norvegicus [24] = species on record: Rattus norvegicus; assay: Organ distribution of [18F]ACF radiolabeled compound in rat bone after 2 min; type: ADME, organism-based, Bone element; conditions: in vivo; in short: as §2
Rattus norvegicus [25] = species on record: Rattus norvegicus; assay: Regional brain distribution of [18F]ACF radiolabeled compound in rat hippocampus after 120 min; type: ADME, organism-based; conditions: in vivo, 2 h; in short: as §4
Rattus norvegicus [26] = species on record: Rattus norvegicus; assay: Regional brain distribution of [18F]-ACF radiolabeled compound in rat hippocampus after 30 min; type: ADME, organism-based; conditions: in vivo, 0.5 h; in short: as §4
Rattus norvegicus [27] = species on record: Rattus norvegicus; assay: Organ distribution of [18F]ACF radiolabeled compound in rat bone after 60 min; type: ADME, organism-based, Bone element; conditions: in vivo, 1 h; in short: as §2
Rattus norvegicus [28] = species on record: Rattus norvegicus; assay: Organ distribution of [18F]ACF radiolabeled compound in rat brain after 120 min; type: ADME, organism-based; conditions: in vivo, 2 h; in short: as §2
Rattus norvegicus [29] = species on record: Rattus norvegicus; assay: Organ distribution of [18F]ACF radiolabeled compound in rat brain after 240 min; type: ADME, organism-based; conditions: in vivo, 4 h; in short: as §2
Rattus norvegicus [30] = species on record: Rattus norvegicus; assay: Organ distribution of [18F]-ACF radiolabeled compound in rat brain after 30 min; type: ADME, organism-based; conditions: in vivo, 0.5 h; in short: as §3
Rattus norvegicus [31] = species on record: Rattus norvegicus; assay: Organ distribution of [18F]-ACF radiolabeled compound in rat brain after 60 min; type: ADME, organism-based; conditions: in vivo, 1 h; in short: as §3
Rattus norvegicus [32] = species on record: Rattus norvegicus; assay: Ratio of regional brain distribution of [18F]-ACF radiolabeled compound in rat cerebellum to that of cerebellum after 2 min; type: ADME, organism-based; conditions: in vivo
In short: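 Rats, three per time point, given 30 μCi tracer in 0.2 mL saline into femoral vein under ether anesthesia; killed at 2, 30, 60, 120 or 240 min. Cortex, striatum, hippocampus, cerebellum, hypothalamus and rest of brain dissected, weighed, counted; % dose/g against diluted initial dose, then each region divided by cerebellum. Average of three rats ± SD.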

Rattus norvegicus [33] = assay: Ratio of effect of pretreatment with nisoxatine with a dose of 2 mg/kg (i.v.) on specific binding of [18F]ACF in rat brain cortex to that of cerebellum; type: ADME, organism-based; set-up: dose 2 mg/kg, route intravenous; conditions: in vivo, iv
In short: (§5)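 Rats (three per point) pretreated iv with competing drug at 2 mg/kg or saline (control) 5 min before iv [18F]ACF (50 μCi). At 1 h post tracer, brain regions (cortex, striatum, hippocampus, cerebellum, hypothalamus, remainder) dissected, weighed, counted as % dose/g and expressed as ratio to cerebellum. Average ± SD; ANOVA with Dunnett's test vs saline controls, p < 0.05.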

Rattus norvegicus [34] = assay: Ratio of effect of pretreatment with nisoxatine with a dose of 2 mg/kg (i.v.) on specific binding of [18F]ACF in rat brain hypothalamus to that of cerebellum; type: ADME, organism-based; set-up: dose 2 mg/kg, route intravenous; conditions: in vivo, iv; in short: as §5
Rattus norvegicus [35] = species on record: Rattus norvegicus; assay: Ratio of regional brain distribution of [18F]ACF radiolabeled compound in rat hypothalamus to that of cerebellum after 120 min; type: ADME, organism-based; conditions: in vivo, 2 h; in short: as §4
Rattus norvegicus [36] = assay: Ratio of effect of pretreatment with (+)-McN5652 with a dose of 2 mg/kg (i.v.) on specific binding of [18F]ACF in rat brain hypothalamus to that of cerebellum; type: ADME, organism-based; set-up: dose 2 mg/kg, route intravenous; conditions: in vivo, iv; in short: as §5
Rattus norvegicus [37] = assay: Ratio of effect of pretreatment with methylphenidate with a dose of 2 mg/kg (i.v.) on specific binding of [18F]ACF in rat brain cerebellum to that of cerebellum; type: ADME, organism-based; set-up: dose 2 mg/kg, route intravenous; conditions: in vivo, iv; in short: as §5
Rattus norvegicus [38] = species on record: Rattus norvegicus; assay: Ratio of regional brain distribution of [18F]-ACF radiolabeled compound in rat hypothalamus to that of cerebellum after 30 min; type: ADME, organism-based; conditions: in vivo, 0.5 h; in short: as §4
Rattus norvegicus [39] = species on record: Rattus norvegicus; assay: Regional brain distribution of [18F]ACF radiolabeled compound in rat cerebellum after 120 min; type: ADME, organism-based; conditions: in vivo, 2 h; in short: as §4

## CN(C)Cc1ccccc1Sc1cc(F)c(Cl)cc1N
Rattus norvegicus [1]
  Dose/g: 0.24%
Rattus norvegicus [2]
  Dose/g: 0.28%
Rattus norvegicus [3]
  Dose/g: 0.47%
Rattus norvegicus [4]
  Dose/g: 1.69 % dose/organ
Rattus norvegicus [5]
  Dose/g: 0.11 % dose/organ
Rattus norvegicus [6]
  Dose/g: 0.26%
Rattus norvegicus [7]
  Dose/g: 0.51 % dose/organ
Rattus norvegicus [8]
  Dose/g: 0.39%
Rattus norvegicus [9]
  Dose/g: 0.05%
Rattus norvegicus [10]
  Dose/g: 0.05%
Rattus norvegicus [11]
  Dose/g: 0.03%
Rattus norvegicus [12]
  Dose/g: 14.3 % dose/organ
Rattus norvegicus [13]
  Dose/g: 7.69 % dose/organ
Rattus norvegicus [14]
  Dose/g: 4.76 % dose/organ
Rattus norvegicus [15]
  Dose/g: 0.06 % dose/organ
Rattus norvegicus [16]
  Dose/g: 0.64 % dose/organ
Rattus norvegicus [17]
  Dose/g: 0.13 % dose/organ
Rattus norvegicus [18]
  Dose/g: 0.02%
Rattus norvegicus [19]
  Dose/g: 0.37%
Rattus norvegicus [20]
  Dose/g: 0.33%
Rattus norvegicus [21]
  Dose/g: 0.04 % dose/organ
Rattus norvegicus [22]
  Dose/g: 6.56 % dose/organ
Rattus norvegicus [23]
  Dose/g: 0.28 % dose/organ
Rattus norvegicus [24]
  Dose/g: 0.01 % dose/organ
Rattus norvegicus [25]
  Dose/g: 0.14%
Rattus norvegicus [26]
  Dose/g: 0.7%
Rattus norvegicus [27]
  Dose/g: 0.08 % dose/organ
Rattus norvegicus [28]
  Dose/g: 0.21 % dose/organ
Rattus norvegicus [29]
  Dose/g: 0.06 % dose/organ
Rattus norvegicus [30]
  Dose/g: 1.28 % dose/organ
Rattus norvegicus [31]
  Dose/g: 0.69 % dose/organ
Rattus norvegicus [32]
  Ratio: 1
Rattus norvegicus [33]
  Ratio: 1.94
Rattus norvegicus [34]
  Ratio: 2.89
Rattus norvegicus [35]
  Ratio: 3.23
Rattus norvegicus [36]
  Ratio: 1.36
Rattus norvegicus [37]
  Ratio: 1
Rattus norvegicus [38]
  Ratio: 2.29
Rattus norvegicus [39]
  Dose/g: 0.05%

Reference: ChEMBL document CHEMBL1136006, “New PET imaging agent for the serotonin transporter: [(18)F]ACF (2-[(2-amino-4-chloro-5-fluorophenyl)thio]-N,N-dimethyl-benzenmethanamine)” (J Med Chem, 2002)
